According to PubChem BioAssay AID588830 (Broad Institute, 2011):
The source made the active and inactive calls.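 The calls were made as follows: active = fitted IC50 for falling signal at or below ten times the top tested dose; inconclusive = flat fit with 30 to 70% signal loss, or poor fit; inactive = the rest.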

Test system: not listed separately
Assay: short-term cytotoxicity in ldlA[mSR-BI] cells, dose response, cytotoxicity control for SR-BI HDL uptake inhibitor project, cell-based, CellTiter-Glo luminescence, 3 h, dry powder (AID 588830)
Settings: ldlA[mSR-BI] CHO cells viability, CellTiter-Glo ATP, 3 h; at 35 µM (top of the series)
Procedure, shortened: (§1)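 System: ldlA[mSR-BI] cells | Buffer or medium: Ham's F12 with 10% FCS and PSG | Doses: 8-concentration series per compound, added by pin transfer | Timing: 3 h compound exposure at 37 °C, 10 min reagent incubation | Measured by: Luminescence of cellular ATP via Cell Titer Glo reagent | Measure: Cytotoxicity IC50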

SMILES | activity change, negative = cytotoxicity
O=C(Nc1cc(Cl)ccc1Cl)c1cc(Br)ccc1NS(=O)(=O)c1ccc(Cl)c([N+](=O)[O-])c1 | -11.2% (inactive)
O=C(Nc1ccc(-c2nc3ccc(NC(=O)c4ccccc4[N+](=O)[O-])cc3[nH]2)cc1)c1ccccc1[N+](=O)[O-] | 6.32% (inactive)
O=C(Nc1ccc(-c2nc3cc(NC(=O)c4ccccc4[N+](=O)[O-])ccc3o2)cc1)c1ccccc1[N+](=O)[O-] | 1.25% (inactive)
CCc1cc2cc3c(cc2nc1SCC(=O)OC(C)C)OCO3 | -2% (inactive)
C[C@H]1CN([C@@H](C)CO)C(=O)c2cccc(NS(C)(=O)=O)c2O[C@@H]1CN(C)Cc1ccc(Cl)c(Cl)c1 | 1.6% (inactive)
C[C@H]1CN([C@@H](C)CO)C(=O)c2cccc(NC(=O)Nc3ccc(F)cc3)c2O[C@@H]1CN(C)Cc1ccc(Cl)c(Cl)c1 | -26.7% (inactive)
Cc1cc(SC(C)C(=O)Nc2ncc(Cl)cc2Cl)nc2ccccc12 (configuration not stated) | -10.7% (inactive)
C[C@H](CO)N1C[C@H](C)[C@H](CN(C)S(=O)(=O)c2ccc(F)cc2)Oc2ccc(NC(=O)CCC(F)(F)F)cc2C1=O | -1.99% (inactive)
Nc1ccc(C(=O)Nc2ccc(-c3nc4ccc(NC(=O)c5ccc(N)cc5)cc4[nH]3)cc2)cc1 | 7.17% (inactive)
C[C@@H]1CN([C@@H](C)CO)C(=O)c2cc(NC(=O)Cc3cn(C)c4ccccc34)ccc2O[C@H]1CN(C)S(=O)(=O)c1ccc(F)cc1 | -8.52% (inactive)
CCc1sc(N2C(=O)C3C4CCC(C4=C(C)C)C3C2=O)nc1-c1ccccc1 (configuration not stated) | -2.48% (inactive)
CNC[C@@H]1Oc2ccc(NC(=O)Cc3cn(C)c4ccccc34)cc2C(=O)N([C@H](C)CO)C[C@H]1C | -4.04% (inactive)
C[C@H]1CN([C@@H](C)CO)C(=O)c2cc(NC(=O)Nc3ccccc3)ccc2O[C@@H]1CN(C)Cc1ccc(Cl)c(Cl)c1 | -3.67% (inactive)
O=C(Nc1ccc(-c2nc3cc(NC(=O)c4ccccc4Cl)ccc3o2)cc1)c1ccccc1Cl | 11.9% (inactive)
O=C(Nc1ccccc1)c1ccccc1NS(=O)(=O)c1ccc(Cl)cc1 | -7.39% (inactive)
COC(=O)c1cn(C(=O)c2cccc3ccccc23)c2ccccc12 | -13.3% (inactive)
O=C(Nc1cccc(NC(=O)c2cc([N+](=O)[O-])ccc2Cl)n1)c1cc([N+](=O)[O-])ccc1Cl | -7.2% (inactive)
C[C@H]1CN([C@@H](C)CO)C(=O)c2cc(NC(=O)Cc3cn(C)c4ccccc34)ccc2O[C@@H]1CN(C)S(=O)(=O)c1ccc(F)cc1 | 1.18% (inactive)
C[C@@H]1CN([C@@H](C)CO)C(=O)c2cc(NC(=O)Cc3cn(C)c4ccccc34)ccc2O[C@@H]1CN(C)S(=O)(=O)c1ccc(F)cc1 | 2.84% (inactive)
O=C(Nc1ccc(-c2nc3cc(NC(=O)c4ccc(NC(=O)c5cccc6ccccc56)cc4)ccc3[nH]2)cc1)c1ccc(NC(=O)c2cccc3ccccc23)cc1 | 2.1% (inactive)
C[C@@H]1CN([C@H](C)CO)C(=O)Cc2cc(NC(=O)Cc3cn(C)c4ccccc34)ccc2O[C@H]1CN(C)S(=O)(=O)c1ccc(F)cc1 | 1.4% (inactive)
O=C(Nc1ccccc1Cl)c1ccccc1NS(=O)(=O)c1ccccc1 | -1.11% (inactive)
CCC(=O)N1CCc2cc(-c3csc(NC(=O)c4ccco4)n3)ccc21 | -8.77% (inactive)
C[C@@H]1CN([C@H](C)CO)C(=O)c2cc(NC(=O)Cc3cn(C)c4ccccc34)ccc2O[C@H]1CN(C)S(=O)(=O)c1ccccc1 | 1.08% (inactive)
C[C@@H]1CN([C@H](C)CO)C(=O)c2cc(NC(=O)Cc3cn(C)c4ccccc34)ccc2O[C@H]1CN(C)S(=O)(=O)c1ccc(Cl)cc1 | -0.219% (inactive)

Same assay, conditions: ldlA[mSR-BI] CHO cells viability, CellTiter-Glo ATP, 3 h; at 68 µM (top of the series)

SMILES | activity change, negative = cytotoxicity
CCOc1ccc(NC(=O)CN2CCN(CC(=O)Nc3cc(OC)cc(OC)c3)CC2)cc1 | -11.7% (inactive)

Test system: ldlA[mSR-BI] CHO cells viability, CellTiter-Glo ATP, 3 h
Assay: as above
Settings: not given
Procedure, shortened: as §1

SMILES | IC50
Cc1ccc2oc(-c3cccc(NC(=O)c4cc(-n5cnnc5)ccc4Cl)c3)nc2c1 | 12.8 µM
CCOc1ccccc1/C=C/c1onc(C)c1S(=O)(=O)N1CCC(C(=O)NC(C)(C)C)CC1 | > 70 µM (inactive)
Cc1ccc(-c2nnc(N3CCC(C)CC3)c3ccccc23)cc1C | 68.5 µM
Cc1cc(C(=O)C(C)OC(=O)C2=NNC(=O)CC2)c(C)n1-c1ccc(OC(F)F)cc1 (configuration not stated) | > 70 µM (inactive)
O=C(Nc1ccc(-c2nc3ccc(NC(=O)c4ccccc4)cc3[nH]2)cc1)c1ccccc1 | > 70 µM (inactive)
O=C(Nc1cc(Cl)ccc1Cl)c1cc(Cl)ccc1NS(=O)(=O)c1ccc(Cl)c([N+](=O)[O-])c1 | > 70 µM (inactive)
